Source: article PMC3253265 (Immunity, 2011)

Key:
[1] = system: 42F3 T cells; assay: p3A1 antagonist assay; assay type: cell-based; conditions: 42F3 T cells stimulated with 100nM p4B3, range of p3A1 concentrations, same APC
Procedure, shortened: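 Antagonism assay: 42F3 hybridoma cells were stimulated with an agonist peptide at 100nM. The test peptide was added over a range of concentrations, and IL-2 production was read by ELISA. Anti-CD3 (2C11) and/or native peptide served as IL-2 sensitivity controls. No peptide and an irrelevant H2-Ld MCMV epitope controlled for peptide-independent IL-2.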

[2] = system: 42F3 T cells; assay type: cell-based; conditions: CD8+ and CD8− 42F3 T cell lines, peptide-loaded APCs, up to 100μM peptide
[3] = system: 42F3 T cells; assay type: cell-based; conditions: recombinant H2-L^d-Ig dimers, CD8+ 42F3 T cells, IL-2 release
Procedure, shortened: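 CD8+ 42F3 hybridoma transfectants were stimulated with recombinant H2-Ld-Ig dimers loaded with peptide instead of APC-presented peptide. IL-2 release was read by ELISA. Anti-CD3 (2C11) and/or native peptide controlled IL-2 sensitivity. No-peptide and irrelevant H2-Ld MCMV epitope controls covered peptide-independent IL-2.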

[4] = system: 42F3 TCR; assay: SPR; assay type: binding, mouse; conditions: sc H2-L^d constructs
[5] = system: 42F3 TCR; assay: Fluorescent 42F3-tetramer staining of peptide-loaded APCs; assay type: cell-based
Procedure, shortened: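 Tetramers were made by complexing C-terminally biotinylated recombinant 42F3 TCR with PE-labelled streptavidin. They were used to stain peptide-loaded APCs, with fluorescence read by flow cytometry. Staining was compared against SPR-derived 3D affinities of the pMHC ligands.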

[6] = system: 42F3 T cells; assay: Fluorescent sc H2-L^d-tetramer staining of 42F3 T cells; assay type: cell-based
[7] = system: 42F3 TCR on CD8αβ− 42F3 T cells; assay type: binding
Procedure, shortened: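 42F3 hybridoma transfectants supplied the TCR. RBCs were biotinylated with biotin-X-NHS and then bound to streptavidin. Borosilicate beads were cleaned, silanized and reacted with streptavidin-maleimide. Both carried […] biotin-tagged single-chain H2-Ld-peptide complexes, the same ones used for SPR. Flow cytometry measured site densities of TCR on cells and pMHC on RBC or beads. Micropipette adhesion frequency and thermal fluctuation assays were run.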

## SPLDSLWWI [p3A1]
[1]
  effect on agonist (p4B3) induced activation: not influenced
[2]
  IL-2 response: failed to induce a strong IL-2 response
[3]
  stimulation of 42F3 T cells by peptide-loaded H2-L^d-Ig dimers: failed to stimulate
[4]
  SPR derived 3D affinity (KA), rank among the peptides: highest affinity
[5]
  42F3-tetramer staining of peptide-loaded APCs: stain
[6]
  H2-L^d-peptide-tetramer staining of 42F3 T cells: did not stain
[7]
  2D-Ackon: weak
[7]; H2-L^d-peptide
  2D-koff, rank among the peptides: slowest 2D-koff
